For assay [1], the system named is Vero. Put plainly: The compound was tested in vitro for the highest concentration (maximum tolerated level) that showed no cellular toxicity by visualization of stained cells. It is filed as functional, Chlorocebus sabaeus. In a few lines:
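Maximum tolerated level, run alongside the HSV-2 plaque assay in Vero cells: the highest concentration showing no cellular toxicity when the stained cells were inspected visually.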

For assay [2], the system named is Vero. Put plainly: In vitro anti-herpetic activity against HSV-2 plaque formation in vero cells; no activity. It is filed as functional, cell-based. The following applies: Chlorocebus sabaeus. In a few lines:
(§1)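 HSV-2 plaque reduction in Vero cells. MIC is the lowest concentration that inhibited plaque formation by 50%. For active compounds, values are the mean of at least two experiments, SD under ±50%.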

The test system of assay [3] is Mus musculus. Put plainly: The maximum tolerated dose (MTD) was defined as the highest dose of compound that did not show any signs of toxicity in mice after po administration. The class given is functional. In a few lines: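 Oral dosing in mice within the HSV-2 infection model. MTD is the highest dose showing no overt signs of toxicity.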
In assay [4] the test system is Mus musculus. Put plainly: The compound was tested in vivo for the lowest dose(minimum effective dose) at which anti-herpetic activity was observed in terms of survival times of mice after po administration. The class given is functional. The following applies: read-out: MED. In a few lines:
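HSV-2 infection model in mice, test agent given orally. MED is the lowest dose giving survival times statistically different from placebo, based on at least two experiments for active compounds.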

Assay [5] has as its system Vero. The assay is described as follows: In vitro anti-herpetic activity against HSV-2 plaque formation in vero cells. The class given is functional. Particulars: Chlorocebus sabaeus. In a few lines: as §1
For assay [6], the system named is Mus musculus. The assay is described as follows: The compound was tested in vivo for the lowest dose(minimum effective dose) at which anti-herpetic activity was observed in terms of survival times of mice after po administration; no activity. It is filed as functional, organism-based.
In assay [7] the test system is Mus musculus. The assay is described as follows: The compound was tested in vivo for the lowest dose(minimum effective dose) at which anti-herpetic activity (HSV-2) was observed in terms of survival times of mice after po administration; no activity. It is filed as functional, organism-based.

≈ marks a conversion by molar mass, not a printed value. Calls of active or inactive are those of the source. Bounds are passed on as bounds.

For `CCn1cc2c(=O)ncnc-2c2ccc(-c3ccncc3)cc21`, the MTL with Vero [1] was over 100 µg/mL. Besides, the MIC result in the assay on Vero [2] was “inactive”.

The MTD is the largest dose that counted as tolerated. A high value points to a wide tolerated range. Compound `Nc1nc2c(ncn2COCCO)c(=O)[nH]1` [ACYCLOVIR] had an MTD in the assay with Mus musculus [3] of over 200 mg/kg. In addition, the minimal effective dose in the assay with Mus musculus [4] was 12 mg/kg. In addition, the MTL in the assay with Vero [1] is over 200 µg/mL. The same compound returned an MIC in the assay with Vero [5] of 1.3 µg/mL (≈ 5.77 µM).

As for `NC(=O)c1cn(-c2ccc(F)cc2)c2cc(-c3ccncc3)ccc2c1=O`, in the assay with Mus musculus [3], the MTD was 50 mg/kg. In addition, the minimal effective dose with Mus musculus [4] is 25 mg/kg. The compound further had an MTL in the assay on Vero [1] of 6.25 µg/mL. This compound also had an MIC with Vero [5] of 0.24 µg/mL (≈ 0.668 µM).

Compound `CCn1cc2c(O)cnc-2c2ccc(-c3ccncc3)cc21` gave an MTL in the assay with Vero [1] of 100 µg/mL. Moreover, in the assay with Vero [2], the MIC result is “inactive”.

`CCn1c(C)c2c(=O)onc-2c2ccc(-c3ccncc3)cc21`: the MTD in the assay on Mus musculus [3] is over 50 mg/kg. The MED result with Mus musculus [6] is “inactive”. In the assay with Vero [1], this compound yielded an MTL of over 100 µg/mL. The compound also registered an MIC against Vero [5] of 2.9 µg/mL (≈ 9.5 µM).

Consider `CCn1cc2c(=O)[nH]nc-2c2ccc(-c3ccncc3)cc21`, for which the MTD in the assay on Mus musculus [3] was over 200 mg/kg. Also, the MED entry with Mus musculus [6] is “inactive”. The compound further showed an MTL with Vero [1] of 50 µg/mL. The compound also displayed an MIC in the assay with Vero [5] of 27 µg/mL (≈ 93 µM).

`CCn1c(C)c(C(N)=O)c(=O)c2ccc(-c3ccncc3)cc21` yielded an MTL in the assay on Vero [1] of 50 µg/mL. The MIC result in the assay with Vero [2] was “inactive”.

`CCn1cc2c(=O)n(-c3ccccc3)nc-2c2ccc(-c3ccncc3)cc21` gave an MTL in the assay with Vero [1] of over 100 µg/mL. Besides, in the assay on Vero [2], the MIC result is “inactive”.

Compound `CCn1cc(C(N)=O)c(=O)c2ccc(-c3ccncc3)cc21` came in with an MTD in the assay with Mus musculus [3] of 50 mg/kg. In addition, the minimal effective dose with Mus musculus [4] is 50 mg/kg. In addition, in the assay on Vero [1], the MTL amounted to 12.5 µg/mL. In the assay with Vero [5], this compound gave an MIC of 6.5 µg/mL (≈ 22.2 µM).

For `CCn1cc2c(=O)onc-2c2ccc(-c3ccncc3)cc21`, the MTD in the assay with Mus musculus [3] is over 400 mg/kg. In the assay with Mus musculus [7], the MED result was “inactive”. In addition, the MTL in the assay with Vero [1] was over 100 µg/mL. The same compound returned an MIC with Vero [5] of 6.3 µg/mL (≈ 21.6 µM).

Compound `CCn1cc2c(=O)n(C)nc-2c2ccc(-c3ccncc3)cc21` showed an MTL in the assay on Vero [1] of 3.1 µg/mL. In addition, the MIC result in the assay on Vero [2] is “inactive”.

Values taken from ChEMBL document CHEMBL1128426, “Cyclic variations of 3-quinolinecarboxamides and effects on antiherpetic activity” (1995).
